Experimental data taken from ChEMBL document CHEMBL1154457, “Synthesis, anti-tubercular activity and 3D-QSAR study of coumarin-4-acetic acid benzylidene hydrazides” (2008).

Tested on: Mycobacterium tuberculosis
Experiment: Antitubercular activity against Mycobacterium tuberculosis H37Rv at 12.5 ug/mL after 5 to 8 days
Type: functional
Procedure, shortened: (§1)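 Inoculum diluted to reach growth index 999 in 5 days. Compound added from DMSO stock to 4 ml radiometric 7H12 (BACTEC-12B) broth; DMSO-only controls. Incubated at 37 °C, GI read daily until control reached 999. %inhibition = (1 − GI test/GI control) × 100.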

| Structure (SMILES) | inhibition at 12.5 µg/mL |
| --- | --- |
| Cc1cc2oc(=O)cc(CC(=O)N/N=C/c3ccccc3Cl)c2cc1C | 17% |
| Cc1cc2oc(=O)cc(CC(=O)N/N=C/c3cccc([N+](=O)[O-])c3)c2cc1C | 31% |
| Cc1ccc(C)c2c(CC(=O)N/N=C/c3ccccc3Cl)cc(=O)oc12 | 48% |
| Cc1ccc(C)c2c(CC(=O)N/N=C/c3ccc(Cl)cc3)cc(=O)oc12 | 62% |
| Cc1ccc(C)c2c(CC(=O)N/N=C/c3ccc(N(C)C)cc3)cc(=O)oc12 | 7% |
| CSc1ccc(/C=N/NC(=O)Cc2cc(=O)oc3cc(C)c(C)cc23)cc1 | 6% |
| Cc1cc2oc(=O)cc(CC(=O)N/N=C/c3ccccc3[N+](=O)[O-])c2cc1C | 11% |
| Cc1cc2oc(=O)cc(CC(=O)N/N=C/c3ccc(Cl)cc3)c2cc1C | 32% |
| COc1ccccc1/C=N/NC(=O)Cc1cc(=O)oc2c(C)ccc(C)c12 | 54% |
| Cc1ccc(C)c2c(CC(=O)N/N=C/c3ccccc3)cc(=O)oc12 | 70% |
| Cc1ccc(C)c2c(CC(=O)N/N=C/c3cccc([N+](=O)[O-])c3)cc(=O)oc12 | 39% |
| COc1cc(/C=N/NC(=O)Cc2cc(=O)oc3c(C)ccc(C)c23)cc(OC)c1OC | 52% |
| Cc1ccc(C)c2c(CC(=O)N/N=C/c3ccccc3[N+](=O)[O-])cc(=O)oc12 | 65% |

Tested on: Mycobacterium tuberculosis
Experiment: Antitubercular activity against Mycobacterium tuberculosis H37Rv at 6.25 ug/mL after 5 to 8 days
Type: functional
Procedure, shortened: as §1

| Structure (SMILES) | inhibition at 6.25 µg/mL |
| --- | --- |
| O=C(Cc1cc(=O)oc2cc(O)ccc12)N/N=C/c1cccc([N+](=O)[O-])c1 | 93% |
| COc1cccc(/C=N/NC(=O)Cc2cc(=O)oc3ccc(C)cc23)c1 | 19% |
| COc1cc(/C=N/NC(=O)Cc2cc(=O)oc3ccc(C)cc23)cc(OC)c1OC | 34% |
| COc1ccc(/C=N/NC(=O)Cc2cc(=O)oc3ccc(C)cc23)cc1OC | 29% |
| Cc1ccc2oc(=O)cc(CC(=O)N/N=C/c3ccccc3)c2c1 | 34% |
| Cc1ccc2oc(=O)cc(CC(=O)N/N=C/c3ccc(Cl)cc3)c2c1 | 19% |
| COc1ccc(/C=N/NC(=O)Cc2cc(=O)oc3ccc(C)cc23)cc1 | 33% |
| Cc1ccc2oc(=O)cc(CC(=O)N/N=C/c3cccc(Cl)c3)c2c1 | 21% |
| Cc1ccc2oc(=O)cc(CC(=O)N/N=C/c3ccc(F)cc3)c2c1 | 26% |
| Cc1ccc2oc(=O)cc(CC(=O)N/N=C/c3cccc([N+](=O)[O-])c3)c2c1 | 19% |
| Cc1ccc2oc(=O)cc(CC(=O)N/N=C/c3ccccc3Cl)c2c1 | 34% |
| Cc1ccc2oc(=O)cc(CC(=O)N/N=C/c3ccccc3O)c2c1 | 55% |
